L major viab: reduces viability of Leishmania major promastigotes; resazurin fluorescence viability; 200,000 tested, 9% active; inhibition, % at 10 µM; in the data active means inhibition above about 50%;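 further: promastigotes grown with compound for 44 hours at 28 °C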
Mdm2 ligase inh: Mdm2 E3 ligase (human) inhibition; Q00987; cell-based MDM2 ubiquitination luciferase reporter, 2 h; 0 = plate control, 100 = twice control, blank-subtracted; signal enhancement, % at 5 µM; 210,000 tested, 0.11% active; AID 1230;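 active means signal enhancement of 30% or more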;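 further: luminescence tracks abundance of the self-degrading MDM2-luciferase fusion protein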
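Material: stable MDM2–luciferase fusion reporter cells / Quantity: 2000 cells/well / Dosing: single 5 µM compound dose, 0.2% final DMSO / Buffer or medium: DMEM / Schedule: 4 h cell settling then 2 h compound exposure, 37 °C / Detection: luminescence with SteadyLite reagent, 15 min at room temperature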
S1P3 antagonist: blocks the human S1P3 receptor | CHO S1P3 NFAT-BLA reporter, FRET fluorescence, antagonist mode | AID 485 | inhibition, % at 4.98 µM | 170,000 tested, 0.27% active | Q99500;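 active means inhibition above the plate cutoff, the mean inhibition of test wells on that plate plus 3 SD, cut at about 28% in these data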;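 further: cells challenged with S1P at its EC80 of 0.8 µM; blue over green emission ratio from cleaved BLA substrate after 4 h stimulation; 0% = S1P-stimulated wells and 100% = unstimulated DMSO-only wells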
S1P4 ag: agonists of human S1P4 receptor. S1P4-expressing cell line, agonist reporter assay. activation, % at 4.98 µM. 220,000 tested, 0.35% active. AID 1509; in the data active means activation above about 11%;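 further: 0% = DMSO vehicle and 100% = reference agonist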
Target sequence (O95977 whole entry, looked up): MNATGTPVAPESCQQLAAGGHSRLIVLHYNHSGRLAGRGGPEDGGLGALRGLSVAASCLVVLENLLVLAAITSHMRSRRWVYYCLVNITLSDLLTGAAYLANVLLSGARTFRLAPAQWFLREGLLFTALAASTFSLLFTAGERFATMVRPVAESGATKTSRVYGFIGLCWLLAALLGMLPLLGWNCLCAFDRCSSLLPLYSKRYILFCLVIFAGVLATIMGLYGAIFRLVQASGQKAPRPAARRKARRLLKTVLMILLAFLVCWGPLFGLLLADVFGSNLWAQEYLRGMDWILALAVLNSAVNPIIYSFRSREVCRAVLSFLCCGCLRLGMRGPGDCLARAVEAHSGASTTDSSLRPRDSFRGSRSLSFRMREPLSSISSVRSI
S1P4 antagonist: antagonists of human S1P4 receptor. 220,000 tested, 0.26% active. O95977. AID 1510. inhibition, % at 4.98 µM. S1P4-expressing cells, antagonist mode, reporter read-out; in the data active means inhibition above about 29%;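 further: 0% = wells stimulated with agonist and 100% = vehicle wells without agonist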
Starred values were filed as active, the others as inactive; nt = no result shown. The full list was thinned out, with hits kept by preference.

SMILES	L major viab	Mdm2 ligase inh	S1P3 antagonist	S1P4 ag	S1P4 antagonist
CCn1c(SCC(=O)O)nnc1-c1ccccc1OC	-6	-1	-8	-1	11
O=C1c2cccc3c(N4CCCCC4)ccc(c23)C(=O)N1c1ccccn1	31	5	25	0	-19
CCn1cc(C(=O)OCC(=O)c2cc(C)n(-c3ccccc3F)c2C)c(=O)c2ccc(C)nc21	53*	8	-8	0	-15
COc1cccc(CNC(=O)CSc2ccc(-c3ccncc3)nn2)c1	89*	-8	-13	-1	3
O=C(COc1cccc2ccccc12)NNC(=O)c1cccs1	-10	-7	nt	7	-6
COc1ccc(-c2[nH]ncc2CNC(C)c2cn(C)nc2C)c(F)c1 (stereo unspecified)	0	-4	1	-1	10
CCCCOC(=O)C1CCCC(C(=O)OCCCC)N1 (stereo unspecified)	14	-13	4	-3	-6
O=C(c1cccc(Cl)c1)N1CCC(N2CCC(C(=O)N3CCOCC3)CC2)CC1	42	11	-3	1	5
O=C1CC(N2CCN(c3ccc(F)cc3)CC2)C(=O)N1c1ccc2c(c1)OCO2 (stereo unspecified)	4	-3	-13	3	-18
O=C(N/N=C/c1ccncc1)c1cc([N+](=O)[O-])cc([N+](=O)[O-])c1	96*	4	-1	0	-13
Cc1cccn2c(=O)c(/C=C(\C#N)C(=O)NC3CCS(=O)(=O)C3)c(N3CCC(C)CC3)nc12 (stereo unspecified)	3	nt	-17	5	-20
CN1CCC(N(C)C(=S)NC(=O)c2cc(-c3cccc(Br)c3)nc3ccccc23)CC1	19	-7	-21	-1	9
Cc1cc(C)n(CC(O)Cn2c3ccc(Cl)cc3c3cc(Cl)ccc32)c(=O)n1 (stereo unspecified)	17	-13	nt	2	-15
C#CCN1C(=O)S/C(=C/C=C/c2ccc(N(C)C)cc2)C1=O	88*	-7	-6	1	-31
O=C(c1sc2cc([N+](=O)[O-])ccc2c1Cl)N1CCOCC1	-7	5	15	1	4
CCCn1cc(CN2CCCC(C(=O)c3cccc(OC(C)C)c3)C2)c(C)n1 (stereo unspecified)	74*	-7	-2	1	-4
CCn1nc(C)c(CNCc2cn[nH]c2-c2cc3ccccc3o2)c1C	nt	-14	-3	0	7
Cc1nnc(SCc2cc(=O)[nH]c(Nc3nc(C)c4ccccc4n3)n2)s1	84*	nt	-8	3	-11
CCCCn1c2c(c(=N)c3c1CCC3)CCC2	100*	-8	-43	1	2
COC(=O)c1cc2c(ccn2-c2ccc(F)cc2)n1CC(C)C	98*	-8	nt	0	-1
Cn1c(SCC(=O)CC(=O)Nc2ccccc2)nnc1-c1ccc(O)cc1	-7	6	nt	2	-24
Cc1cccn2c(=O)c3cc(C(=O)NCCN4CCOCC4)n(Cc4ccccc4)c3nc12	nt	nt	10	nt	nt
COc1ccc(C(C(=O)NC(C)(C)C)N(C(=O)Cn2nnc3ccccc32)c2cccc(C(C)=O)c2)cc1O (stereo unspecified)	nt	nt	-7	0	-9
O=C(COC(=O)/C=C/c1ccccc1Cl)NCCc1ccc(Cl)cc1Cl	-7	-5	-1	2	-12
c1ccc(Cn2nnnc2C(c2cccnc2)N2CCN(c3ccccc3)CC2)cc1 (stereo unspecified)	99*	-15	-4	-2	2
SMILES	L major viab	Mdm2 ligase inh	S1P3 antagonist	S1P4 ag	S1P4 antagonist
Fc1ccc(Nc2cccc3nccnc23)cc1	50*	1	-13	1	-20
COc1ccc(N=C2SC(CC(=O)Nc3ccccc3)C(=O)N2CCc2ccccn2)cc1 (stereo unspecified)	60*	1	-8	5	2
CC(CCc1ccccc1)NC(=O)CCN1N=C(c2ccccc2)CCC1=O (stereo unspecified)	6	13	-6	-1	3
CC(NC(=O)Cc1ccccc1)c1nc2ccccc2[nH]1 (stereo unspecified)	-5	-11	6	0	-4
CCCCn1c(=N)n(CCOc2ccc(C)cc2)c2ccccc21	97*	-14	12	0	8
O=C(COc1ccccc1)Nc1cccc2nsnc12	-11	10	18	1	-3
CCOc1cc(/C=N\Nc2nc(Nc3ccccc3)nc(N3CCOCC3)n2)ccc1OC(=O)c1ccco1	88*	-12	-5	0	-15
Cc1ccnc(NC(=O)c2cc([N+](=O)[O-])cc([N+](=O)[O-])c2)c1	67*	-4	-6	-1	13
CCOc1ccc2nc(NCCNC(=O)Nc3ccccc3)c(C#N)cc2c1	9	-6	0	1	-1
CC1(C)CC(=O)C2=C(C1)N1C(=C(C#N)C2c2ccc(Cl)cc2)N=C(N)c2ccccc21 (stereo unspecified)	66*	nt	3	1	4
CCc1ccc(C(C(=O)NC2CCCCC2)N(C(=O)CNC(=O)c2ccco2)c2cccnc2)cc1 (stereo unspecified)	-2	nt	nt	-2	-5
Cc1cc(NC(=O)CCCn2cnc([N+](=O)[O-])n2)no1	2	nt	-3	-1	-5
O=C(Nc1ccc(Cl)cc1C(=O)N1CCCC1)c1cccc([N+](=O)[O-])c1	10	1	11	0	2
O=C(Cc1cc(=O)[nH][nH]1)N/N=C/C=C/c1ccccc1	72*	-6	nt	-1	-5
Cc1ccc(-c2c[n+](CC(=O)N3c4ccccc4Sc4ccccc43)c3n2CCC3)cc1	96*	-9	1	-1	-16
Fc1ccc(CN2CCCCCCC2)cc1	46	-19	nt	3	-14
CCOC(=O)c1ccc(N2C(=O)c3n[nH]c(-c4ccco4)c3C2c2ccc([N+](=O)[O-])cc2)cc1 (stereo unspecified)	98*	-5	12	1	-20
CCCCNc1cc(C)nc(NCc2ccccc2)n1	101*	-30	5	1	7
O=C(CSc1nnc(Cc2cccs2)n1-c1ccccc1)NCc1ccc2c(c1)OCO2	13	-4	16	2	-10
CCOC(=O)c1nc(NNC(C)=O)sc1C	-2	-28	-30	-1	-2
C(=N\Nc1nc2ccccc2[nH]1)/C1CCCCC1	68*	-28	-9	1	-16
CC1(C)Cc2nc3nc(SCC(=O)NCCc4ccccc4)n(-c4ccccc4)c(=O)c3cc2CO1	5	0	nt	2	-12
O=C(CSc1ncnc2scc(-c3ccc(Cl)cc3)c12)NCc1ccc2c(c1)OCO2	4	-14	nt	2	-19
O=C(COc1ncnc2scc(-c3ccc(Cl)cc3)c12)NCc1ccco1	20	nt	nt	1	-11
c1ccc(OCCn2cnc3ccccc32)cc1	52*	-13	21	-2	-13
O=C(N/N=C/c1ccc([N+](=O)[O-])o1)c1cc(-c2cccc(Br)c2)nc2ccccc12	100*	-6	nt	-4	-5
COc1cc(C)c(NC(c2ccccc2)c2ccccc2)cc1OC	91*	2	-6	1	2
CCOc1ccc(S(=O)(=O)NCc2ccc(Cl)cc2)c2cccnc12	99*	-11	2	-1	1

Compound activity (PubChem)
